TRPC4 PAM = TRPC4 (mouse) allosteric potentiation; HEK293 TRPC4beta/mu-opioid, DAMGO EC20, Fluo-4 Ca2+ flux; stronger effect = higher value; B-score at 10 µM; 0.42% of 310,000 active; AID 2227;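 active means B-score of calcium response area above 5 SD of library B-scores, with initial fluorescence ratio within 5 SD of library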;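 further: B-score of integrated fluorescence ratio over time as area under calcium response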
TRPC6 activator = activators of mouse TRPC6 channel | Q61143 | HEK293-TRPC6 membrane potential dye fluorescence; stronger effect = higher value | B-score at 10 µM | 0.13% of 310,000 active | AID 2550;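 active means B-score of the integrated fluorescence ratio above library mean plus 3 SD, and starting fluorescence ratio within library mean plus 5 SD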;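 further: higher score means more depolarization so channel activation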
Target sequence (Q61143 whole entry, looked up): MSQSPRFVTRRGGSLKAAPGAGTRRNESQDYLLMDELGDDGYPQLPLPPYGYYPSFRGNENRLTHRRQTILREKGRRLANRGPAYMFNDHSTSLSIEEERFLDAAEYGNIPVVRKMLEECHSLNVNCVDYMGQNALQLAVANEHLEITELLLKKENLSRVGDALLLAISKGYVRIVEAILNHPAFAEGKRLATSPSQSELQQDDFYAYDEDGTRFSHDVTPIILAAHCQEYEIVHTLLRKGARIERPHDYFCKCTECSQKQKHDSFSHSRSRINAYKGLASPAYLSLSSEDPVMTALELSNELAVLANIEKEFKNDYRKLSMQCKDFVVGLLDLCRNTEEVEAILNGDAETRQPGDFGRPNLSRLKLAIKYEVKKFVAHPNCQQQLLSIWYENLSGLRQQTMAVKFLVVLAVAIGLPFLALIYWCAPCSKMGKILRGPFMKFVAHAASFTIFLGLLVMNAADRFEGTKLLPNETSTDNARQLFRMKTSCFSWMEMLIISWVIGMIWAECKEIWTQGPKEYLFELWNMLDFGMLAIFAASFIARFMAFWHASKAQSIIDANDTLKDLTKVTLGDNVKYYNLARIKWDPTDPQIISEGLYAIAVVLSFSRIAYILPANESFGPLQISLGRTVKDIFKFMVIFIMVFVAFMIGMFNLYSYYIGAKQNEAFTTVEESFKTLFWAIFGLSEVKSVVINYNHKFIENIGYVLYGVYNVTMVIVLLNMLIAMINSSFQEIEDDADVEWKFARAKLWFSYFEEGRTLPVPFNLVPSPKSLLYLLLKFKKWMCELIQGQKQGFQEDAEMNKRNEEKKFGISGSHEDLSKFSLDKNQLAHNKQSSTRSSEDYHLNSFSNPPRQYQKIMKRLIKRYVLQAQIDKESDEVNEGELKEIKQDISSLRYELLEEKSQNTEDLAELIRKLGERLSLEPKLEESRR
TRPC4 act = activators of mouse TRPC4 channel; Q9QUQ5; HEK293 TRPC4beta/mu-opioid, Fluo4 calcium fluorescence; stronger effect = higher value; B-score at 10 µM; 0.49% of 310,000 active; AID 2237;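 active means B-score above 5 SD of library B-scores, and initial fluorescence ratio not above library mean plus 5 SD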;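 further: positive B-score marks a calcium rise read as TRPC4 activation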
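Assay system: HEK293 stable line with TRPC4beta plus mu-opioid receptor; schedule: 45 min room-temperature Fluo4 loading, 110 s read; technique: kinetic Fluo4 calcium fluorescence; evaluation: integrated baseline-normalised fluorescence ratio, converted to per-well B score; controls: buffer (low) and maximal DAMGO (high)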
TRPC6 inhibitor = blocks the mouse TRPC6 cation channel | HEK293-TRPC6, membrane potential dye, ACh-evoked depolarization; stronger effect = lower value | B-score at 10 µM | 1.1% of 310,000 active | AID 2553;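 active means B-score under library mean minus 3 SD, initial fluorescence not abnormally high, positive integrated signal ratio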;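 further: B-score derived from integrated fluorescence ratio over the kinetic read; more negative B-score means stronger inhibition of depolarization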
TRPC4 block = TRPC4 (mouse) channel inhibition; HEK293 TRPC4beta/mu-opioid, DAMGO-evoked Fluo4 calcium flux; stronger effect = lower value; 0.39% of 300,000 active; Q9QUQ5; B-score at 10 µM;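 active means B-score over 3 SD under the library average, no early fluorescence shift, positive overall ratio signal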
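Test system – stable TRPC4beta/mu-opioid receptor HEK293 cells · Probe or stimulus – DAMGO, a submaximal dose followed by a maximal one · Dosing – one concentration per compound · Signal – Fluo4 calcium fluorescence by kinetic imaging, 5 s 1 Hz baseline · Evaluation – per-well B score of integrated baseline-normalized Fluo4 ratio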
Numbers without * were called inactive. Shown are actives, neighbours in structure and some others; about 2.3% of the full set was active somewhere.

What do the screens show for `Cn1c(=O)c2sccc2n2c(CCCC(=O)Nc3ccccc3)nnc12`?
TRPC4 PAM: inactive; TRPC6 activator: inactive; TRPC4 act: inactive; TRPC6 inhibitor: inactive; TRPC4 block: inactive

What do the screens show for `COc1cccc(-c2c(C#N)c(N)nc3c2c(C)nn3-c2ccccc2)c1O`?
TRPC4 PAM: 15*; TRPC6 activator: inactive; TRPC4 act: inactive; TRPC6 inhibitor: inactive; TRPC4 block: inactive

What do the screens show for `Cc1cc(NC(=O)c2ccc(NC(=O)C(C)C)cc2)no1`?
TRPC4 PAM: inactive; TRPC6 activator: inactive; TRPC4 act: inactive; TRPC6 inhibitor: inactive; TRPC4 block: inactive

What do the screens show for `CCN(Cc1ccccc1)S(=O)(=O)c1ccc(C(=O)N(CCCN(C)C)c2nc3ccc(F)cc3s2)cc1`?
TRPC4 PAM: inactive; TRPC6 activator: inactive; TRPC4 act: 63*; TRPC6 inhibitor: inactive; TRPC4 block: inactive

Results for Cc1cccc(CN2CCc3c([nH]c4ccccc34)C2C(C)(C)C)n1 (stereo unspecified) ?
TRPC4 PAM: inactive; TRPC6 activator: inactive; TRPC4 act: inactive; TRPC6 inhibitor: inactive; TRPC4 block: inactive

What do the screens show for `Cc1cc(NC(=O)CN2C(=O)/C(=C/c3cccc(Br)c3)SC2=S)no1`?
TRPC4 PAM: inactive; TRPC6 activator: inactive; TRPC4 act: inactive; TRPC6 inhibitor: inactive; TRPC4 block: inactive

How did O=C(COc1ccc(Br)cc1Cl)c1ccc[nH]1 do in these assays?
TRPC4 PAM: inactive; TRPC6 activator: inactive; TRPC4 act: inactive; TRPC6 inhibitor: inactive; TRPC4 block: -6*

What do the screens show for `CCOc1ccc(S(=O)(=O)N2CCC(C(=O)N3CCOCC3)CC2)cc1Cl`?
TRPC4 PAM: inactive; TRPC6 activator: inactive; TRPC4 act: inactive; TRPC6 inhibitor: inactive; TRPC4 block: inactive

How did Cc1cc(OCc2cc(C(=O)NCCN3CCCCC3CO)no2)cc(C)c1Cl (stereo unspecified) do in these assays?
TRPC4 PAM: inactive; TRPC6 activator: inactive; TRPC4 act: inactive; TRPC6 inhibitor: inactive; TRPC4 block: -7*

What do the screens show for `Cc1ccc(C(C)C)c(OCCCCN2CCNCC2)c1`?
TRPC4 PAM: 18*; TRPC6 activator: inactive; TRPC4 act: inactive; TRPC6 inhibitor: inactive; TRPC4 block: inactive

Results for Cc1ccccc1OCCCCc1c(C)n[nH]c1C ?
TRPC4 PAM: inactive; TRPC6 activator: inactive; TRPC4 act: inactive; TRPC6 inhibitor: inactive; TRPC4 block: -6*

How did CN1CCN(c2nc3c(c(=O)n(C)c(=O)n3C)n2CC(=O)C23CC4CC(CC(C4)C2)C3)CC1 do in these assays?
TRPC4 PAM: inactive; TRPC6 activator: inactive; TRPC4 act: inactive; TRPC6 inhibitor: inactive; TRPC4 block: -6*

How did CN1CCN(C(=O)c2cccc(S(=O)(=O)N3CCCCC3)c2)CC1 do in these assays?
TRPC4 PAM: inactive; TRPC6 activator: inactive; TRPC4 act: inactive; TRPC6 inhibitor: inactive; TRPC4 block: inactive

Results for COc1ccc(-c2oc3ccc(-c4cc(OC)c(OC)c(OC)c4)cc3c2C(=O)c2ccc(OC)nc2)cc1 ?
TRPC4 PAM: inactive; TRPC6 activator: inactive; TRPC4 act: inactive; TRPC6 inhibitor: inactive; TRPC4 block: inactive

How did c1ccc(C2c3[nH]c4ccccc4c3CCN2Cc2cccn2-c2ccccn2)nc1 (stereo unspecified) do in these assays?
TRPC4 PAM: inactive; TRPC6 activator: inactive; TRPC4 act: inactive; TRPC6 inhibitor: inactive; TRPC4 block: inactive

How did OC(CNC1CCCc2ccccc21)COc1ccc2ccccc2c1 (stereo unspecified) do in these assays?
TRPC4 PAM: inactive; TRPC6 activator: inactive; TRPC4 act: 101*; TRPC6 inhibitor: inactive; TRPC4 block: inactive

Results for COc1ccc(CNCc2ccc3c(c2)OCO3)cc1Br ?
TRPC4 PAM: inactive; TRPC6 activator: inactive; TRPC4 act: 43*; TRPC6 inhibitor: inactive; TRPC4 block: inactive

What do the screens show for `COC(=O)/C=C1/SC(=NC(=O)c2ccccc2)NC1=O`?
TRPC4 PAM: inactive; TRPC6 activator: inactive; TRPC4 act: inactive; TRPC6 inhibitor: inactive; TRPC4 block: inactive

Results for Cn1c2c(c(=O)n(C)c1=O)C(c1ccc(C(F)(F)F)cc1)CC(=O)N2 (stereo unspecified) ?
TRPC4 PAM: inactive; TRPC6 activator: inactive; TRPC4 act: inactive; TRPC6 inhibitor: inactive; TRPC4 block: inactive

How did CCCCNC(=S)N(C)/N=C/c1ccccc1C(=O)O do in these assays?
TRPC4 PAM: inactive; TRPC6 activator: inactive; TRPC4 act: inactive; TRPC6 inhibitor: inactive; TRPC4 block: inactive

Results for Oc1ccc(CN2CCCCC2)nc1-c1ccccc1 ?
TRPC4 PAM: inactive; TRPC6 activator: inactive; TRPC4 act: inactive; TRPC6 inhibitor: inactive; TRPC4 block: -6*

What do the screens show for `CCN1CCCC1CNC(=O)c1csc2c1CCCC2` (stereo unspecified)?
TRPC4 PAM: inactive; TRPC6 activator: inactive; TRPC4 act: 79*; TRPC6 inhibitor: inactive; TRPC4 block: inactive

How did O=[N+]([O-])c1ccc(/C=N/Nc2ncccc2[N+](=O)[O-])s1 do in these assays?
TRPC4 PAM: inactive; TRPC6 activator: inactive; TRPC4 act: inactive; TRPC6 inhibitor: inactive; TRPC4 block: inactive

Results for CN(C)c1ccc([N+](=O)[O-])cc1C(=O)NCC(c1ccco1)N(C)C (stereo unspecified) ?
TRPC4 PAM: inactive; TRPC6 activator: inactive; TRPC4 act: inactive; TRPC6 inhibitor: inactive; TRPC4 block: -5*

What do the screens show for `CN(C(=O)CSc1nc(-c2ccc(C(C)(C)C)cc2)c(C#N)c(=O)[nH]1)C1CCCCC1`?
TRPC4 PAM: inactive; TRPC6 activator: inactive; TRPC4 act: inactive; TRPC6 inhibitor: inactive; TRPC4 block: -6*

What do the screens show for `CCCCNC(=O)C1CCCN(S(=O)(=O)c2c(C)noc2/C=C/c2cccs2)C1` (stereo unspecified)?
TRPC4 PAM: inactive; TRPC6 activator: inactive; TRPC4 act: inactive; TRPC6 inhibitor: inactive; TRPC4 block: inactive

What do the screens show for `CCOC(=O)C1CCN(S(=O)(=O)c2ccccc2)CC1`?
TRPC4 PAM: inactive; TRPC6 activator: inactive; TRPC4 act: inactive; TRPC6 inhibitor: inactive; TRPC4 block: inactive

Results for CCCCCCC1CCC(C(=O)NC(CCSC)C(=O)NC(C(=O)OC)C(C)C)CC1 (stereo unspecified) ?
TRPC4 PAM: inactive; TRPC6 activator: inactive; TRPC4 act: inactive; TRPC6 inhibitor: inactive; TRPC4 block: inactive

What do the screens show for `O=C(c1ccc(F)cc1)N1CCN(c2ccc([N+](=O)[O-])cc2-n2cccc2)CC1`?
TRPC4 PAM: 24*; TRPC6 activator: inactive; TRPC4 act: inactive; TRPC6 inhibitor: inactive; TRPC4 block: inactive

How did COc1ccc(/C(C)=N/NC2=NCCN2)cc1Cl do in these assays?
TRPC4 PAM: inactive; TRPC6 activator: inactive; TRPC4 act: inactive; TRPC6 inhibitor: inactive; TRPC4 block: inactive
